The text below walks through data of the RNAGym collection of RNA variant scans (doi:10.1126/science.aae0568).

Sequences and labels used below:
B1: tRNA (parent)
chain: GUUCCGUUGGCGUAAUGGUAACGCGUCUCCCUCCUAAGGAGAAGACUGCGGGUUCGAGUCCCGUACGGAACG

Variants at the floor of the assay were thinned out. Where only a bound is given, the exact number is not on record here.

Variants of B1 are the subject of the data set. As to the kind of experiment: yeast fitness relative to wild type (ratio to wild type); higher = fitter; tRNA-Arg(CCU), competitive growth, 37 C, YPD. The procedure, abridged: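 Variants of the tRNA-Arg(CCU) gene, chemically synthesised with a 3% per-site mutation rate at 69 sites, were placed at the native genomic locus in Saccharomyces cerevisiae. The pooled strains were competed in YPD at 37°C for 24 hours in six parallel replicates. Gene amplicons from the start population and from each end population were read by 100-nucleotide paired-end sequencing. Darwinian fitness relative to wild type came from changes in genotype frequencies; genotypes needed ≥ 100 starting reads, and estimates < 0.5 were set to 0.5.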
With C4A C55U, the yeast fitness amounted to 0.943.

Regarding C4A G6A A21C C24U A43G, the yeast fitness was no more than 0.5.

U3G C49G G56A: the yeast fitness is no more than 0.5.

For C4A C5A C11G A15U U19C A21U, the yeast fitness was no more than 0.5.

In the case of C4A G12C, the yeast fitness amounted to 0.679.

For C4A G51C, the yeast fitness stood at 0.547.

On to C4A C27G C31G, for which the yeast fitness is no more than 0.5.

Turning to C4A G48C G51C A57U G68C, the yeast fitness was no more than 0.5.

C4A U26A: the yeast fitness is 0.683.

Turning to U3C U59C A65C A69G, the yeast fitness is 0.593.

Turning to C4A C5G A57U G68U, the yeast fitness turned out to be 0.575.

As for C4A C5G C24U G25A A57U, the yeast fitness was no more than 0.5.

In the case of C4A A14C A21G C29A C34U A69U, the yeast fitness is no more than 0.5.

On to C4A A36C A57G A65U, for which the yeast fitness was no more than 0.5.

On to C4A G51C C66U, for which the yeast fitness is no more than 0.5.

As for C4A C5U C22U C34A C49G, the yeast fitness is no more than 0.5.

For the variant C4A G39C G41C G56C, the yeast fitness is no more than 0.5.

Turning to C4G A15G G17A C34A, the yeast fitness is no more than 0.5.

Take U3G C66U: the yeast fitness came out at 0.699.

In the case of U3G U59C, the yeast fitness came to 0.888.

In the case of U3C U19A U28A C60G, the yeast fitness was no more than 0.5.

On to C4A C30A A40G G48A, for which the yeast fitness was no more than 0.5.

For U3G C4U C30U C33G C55U G68U, the yeast fitness was no more than 0.5.

Regarding C4A C31G A40U A65U G68C, the yeast fitness turned out to be 0.595.

For C4A A36C, the yeast fitness was 0.686.

With U3G C5A A20G C29U C31A C55U A57C, the yeast fitness is no more than 0.5.

For the variant C4A A14C U19A, the yeast fitness was no more than 0.5.

As to C4A C5U C22U C34A, the yeast fitness was 0.576.

For the variant C4A G63C, the yeast fitness turned out to be 0.748.

For the variant C4A C22U C33G A45C U47C U53G A69C, the yeast fitness was no more than 0.5.

For U3C U28C, the yeast fitness is 1.08.

Consider U3G U19A G51A C66G, for which the yeast fitness is no more than 0.5.

Turning to C4A C27U A42U C62U, the yeast fitness is no more than 0.5.

In the case of C4A A20C C29A, the yeast fitness is no more than 0.5.

In the case of U3C U19G C27G C34A A42U, the yeast fitness is no more than 0.5.

In the case of C4A C11U U32A G38C U47A U53G, the yeast fitness came out at 0.56.

For the variant U3G G18A A65U, the yeast fitness came out at 0.548.

With C4A U7C G41A C49A U54C, the yeast fitness is no more than 0.5.

Regarding U3G G51A, the yeast fitness amounted to 0.701.

In the case of C4A C5A A20U, the yeast fitness is 0.605.

C4A C11A C33G A57C C61G: the yeast fitness came to 0.534.

Consider C4A A21G C60G G67A, for which the yeast fitness is no more than 0.5.

On to U3G G38A C60A, for which the yeast fitness is no more than 0.5.

With C4A U19A C27U G67A, the yeast fitness amounted to 0.573.

On to C4G A15G G23A C34G G67A, for which the yeast fitness turned out to be 0.556.

C4A U8C C49U C55A C66U: the yeast fitness is no more than 0.5.

Consider U3G C4A A40U C66A A69C, for which the yeast fitness was no more than 0.5.

With C4A U19A A40U G48C, the yeast fitness is no more than 0.5.

For U3G A43G G56A, the yeast fitness amounted to 0.601.

With C4A C5U C29G C33U U59G A69C, the yeast fitness was 0.533.

Turning to C4A A14G A36U A57U, the yeast fitness is 0.953.

Consider C4A C29U C33A A36C A42C A45G, for which the yeast fitness is no more than 0.5.

As for C4A C29G A37C U54A, the yeast fitness is no more than 0.5.

Regarding U3G C29A U53A, the yeast fitness is no more than 0.5.

In the case of C4G A14G C31A, the yeast fitness was 0.528.

Take C4A U7A U8A U35C C60A: the yeast fitness is no more than 0.5.

For U3G A20C G44C C61U, the yeast fitness is 0.606.

U3G C30G A40C C46U: the yeast fitness came to 0.57.

As to C4A U13G C24U A42G G52A, the yeast fitness stood at 0.601.

With C4A C5U G39C A42C, the yeast fitness was no more than 0.5.

Consider C4A G68C, for which the yeast fitness came out at 0.808.

Consider U3G C4G A70C, for which the yeast fitness is no more than 0.5.

On to C4A G17A C24G G63C, for which the yeast fitness worked out at 0.64.

As to U3G U28C C62U, the yeast fitness came to 0.638.

Take C4A C60U: the yeast fitness stood at 0.825.

Consider C4A G17A G41A U54A A57C, for which the yeast fitness was no more than 0.5.

Turning to C4A A20U U28A C31U C55G A57C, the yeast fitness was no more than 0.5.

As for U3G C24A C34A C46G, the yeast fitness amounted to 0.581.

For the variant U3G U8C A15U G25A C49A, the yeast fitness was no more than 0.5.

Turning to C4A C11A C33G, the yeast fitness amounted to 0.544.

For the variant C4A A14U A20C U28G A42G, the yeast fitness is no more than 0.5.

Turning to U3G G44A C66U, the yeast fitness was found to be 0.582.

Consider C4A C5G C22U, for which the yeast fitness is no more than 0.5.

Consider C4A U8A G12C U19C C30U, for which the yeast fitness was no more than 0.5.

For C4A G10A G50A, the yeast fitness is no more than 0.5.

C4A G48C: the yeast fitness came to 0.749.

For the variant C4A C27G C46U, the yeast fitness was determined as 0.636.

As to C4A U16A A43C C46U, the yeast fitness is no more than 0.5.

Turning to C4G A14U A37U U53C A69U, the yeast fitness is no more than 0.5.

In the case of C4A A20C C27U, the yeast fitness was 0.636.

As for C4A A15C C66U, the yeast fitness is no more than 0.5.

As for U3C U16G C29U C46U G67C A69U, the yeast fitness is no more than 0.5.

For C4A G17C, the yeast fitness is 0.629.

As to C4A C11U U32A G38C C55U G58A G67A, the yeast fitness was no more than 0.5.

On to U3C U47A U53C, for which the yeast fitness was no more than 0.5.

On to C4A C30A, for which the yeast fitness worked out at 0.837.

As for C4A C30G, the yeast fitness is 0.661.

Regarding U3C U32A C46G C62A, the yeast fitness was no more than 0.5.

Take C4A C22A C55U: the yeast fitness was no more than 0.5.

As to C4A G6A C30A A65G, the yeast fitness was no more than 0.5.

Regarding C4A A37U C55U, the yeast fitness was 0.585.

As for C4A A20C C27U G50A, the yeast fitness stood at 0.597.

Consider C4A G67U, for which the yeast fitness stood at 0.843.

As for C4A G9C C11G C30A C55A C62A, the yeast fitness was no more than 0.5.

As for U3G A43U U54A A57C, the yeast fitness came out at 0.588.

For U3G C4U A20G U35A G58A G67U, the yeast fitness is no more than 0.5.

For the variant U3G C5G A20C, the yeast fitness was no more than 0.5.

Turning to C4A C49G G63C, the yeast fitness worked out at 0.9.

In the case of C4A C22G G51C A65C, the yeast fitness was 0.731.

In the case of C4A C66A, the yeast fitness was determined as 0.569.

For the variant U3G G17C G18C C22A C60A C66U, the yeast fitness was no more than 0.5.

For C4A G18C, the yeast fitness worked out at 0.58.

With C4A G18A, the yeast fitness turned out to be 0.78.

With C4A A14G U26A, the yeast fitness is no more than 0.5.

C4A A20G G58A A70C: the yeast fitness was determined as 1.02.

Turning to C4G, the yeast fitness came out at 1.01.

As to C4A, the yeast fitness was found to be 0.998.

Take U3G U8C C62U: the yeast fitness is 0.525.

Regarding U3G U54G A57C, the yeast fitness was no more than 0.5.

On to C4A G17A C62A, for which the yeast fitness is no more than 0.5.

As to C4A C11G U13G G25A C62U G63A, the yeast fitness was no more than 0.5.

For the variant U3G A20C A43U C55A A65U A70G, the yeast fitness was no more than 0.5.

For C4G A14G U64C, the yeast fitness was no more than 0.5.

In the case of C4G A15U A21G G48A G50C, the yeast fitness was no more than 0.5.

Regarding C4A U13A G58C A69U, the yeast fitness is 0.655.

Turning to U3G C4U, the yeast fitness amounted to 0.915.

For the variant C4A A45C G52A G67U, the yeast fitness came out at 0.577.

For U3G C4G C22U C29U G52C G63A G67U A70C, the yeast fitness was no more than 0.5.

C4A A15G G17A C33U G39C C55A G67C: the yeast fitness is no more than 0.5.

As for C4A G9A C22A C27G, the yeast fitness is no more than 0.5.

U3G G48A U53G: the yeast fitness was no more than 0.5.

Consider C4A C33A C60A, for which the yeast fitness was no more than 0.5.

Regarding C4A U8C C24G G44C G68U, the yeast fitness was no more than 0.5.

With C4G A20G G51C, the yeast fitness was found to be 0.66.

In the case of C4A C33G U47A, the yeast fitness amounted to 0.625.

For the variant C4A A65U, the yeast fitness was found to be 0.719.

Consider C4A A65G, for which the yeast fitness turned out to be 0.946.

With C4A G38C, the yeast fitness came out at 0.652.

Take C4A U26C C27G C33G A37U G41A A57G C62G: the yeast fitness was no more than 0.5.

As for C4A G23C C24U A65G, the yeast fitness turned out to be 0.556.

For the variant C4A A20G, the yeast fitness was 0.859.

For C4A C29G G50A, the yeast fitness is no more than 0.5.

For U3G C11G A15C C60U, the yeast fitness was no more than 0.5.

For C4G A15G U26G, the yeast fitness was no more than 0.5.

U3G A15C: the yeast fitness was determined as 0.511.

Regarding C4A A15G G17A, the yeast fitness turned out to be 0.724.

With C4A C11G C34U, the yeast fitness was no more than 0.5.

In the case of U3G A14G C60G, the yeast fitness is no more than 0.5.

Turning to C4A C24G C30U A45G, the yeast fitness was 0.523.

For the variant C4A U19G C30G, the yeast fitness is no more than 0.5.

In the case of C4A A20C A42U C66U, the yeast fitness is no more than 0.5.

Regarding U3G C5U, the yeast fitness came to 0.724.

Take C4G A14U A20G A21C: the yeast fitness came out at 0.55.

In the case of U3G C11A G23C G52C, the yeast fitness is no more than 0.5.

Turning to C4A A15U G18C C55U G56C G67A, the yeast fitness is no more than 0.5.

As for C4A U13A G18A G52A C55G A69U, the yeast fitness was no more than 0.5.

Regarding C4A G25C C61A, the yeast fitness amounted to 0.694.

Regarding C4A C34A C62G, the yeast fitness is no more than 0.5.

As to U3G A36G G52A C66A A69U, the yeast fitness is no more than 0.5.

Consider U3G A14C C24G A36G, for which the yeast fitness is no more than 0.5.

Take C4A U16C C34U C61A: the yeast fitness is no more than 0.5.

Take U3G G51A C66U: the yeast fitness was no more than 0.5.

C4A U19G U35C U53C: the yeast fitness was no more than 0.5.

In the case of C4A C24A G51C, the yeast fitness was 0.595.

For the variant U3C U26C, the yeast fitness was determined as 0.886.

As to C4G A14C G50C G56C, the yeast fitness is no more than 0.5.

C4A U32G A45G A69U: the yeast fitness is no more than 0.5.

Consider C4A U32C C46A, for which the yeast fitness is 0.697.

C4G A15C U26G G41C A69U: the yeast fitness was no more than 0.5.

U3G A15G C34A A70G: the yeast fitness was 0.555.

Consider U3G A45G U54C, for which the yeast fitness turned out to be 0.678.

For the variant C4A C22G C29U U35C, the yeast fitness was no more than 0.5.

As to C4A C27A C62A, the yeast fitness was no more than 0.5.

With C4A A45U C55U A70C, the yeast fitness is no more than 0.5.

Consider C4A G56U, for which the yeast fitness turned out to be 0.786.

Turning to C4A C27U U28G C33G A36G G56C, the yeast fitness is no more than 0.5.

Take C4A G56A C62U: the yeast fitness was 0.626.
